# Source: ChEMBL document CHEMBL1255358, “Relation between genetic markers of drug resistance and susceptibility profile of clinical Neisseria gonorrhoeae strains” (2008)
# Legend:
# Type in all cases: functional
# Neisseria gonorrhoeae [1] = test: Antimicrobial activity against Neisseria gonorrhoeae obtained from patient with uncomplicated gonorrhea assessed as incidence of resistant isolates by agar dilution method
# Summary of the method: (§1)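 Clinical isolates shipped frozen on dry ice to a central lab, recovered from cryobeads onto GC agar and subcultured once. MICs were determined by agar dilution on GC agar supplemented with PolyViteX, with strain ATCC 49226 as control. Isolates were classed susceptible, intermediate or resistant by current CLSI criteria. Genotypes were assigned by PCR, and by minisequencing with MALDI-TOF mass spectrometry.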
# Neisseria gonorrhoeae [2] = test: Antimicrobial activity against Neisseria gonorrhoeae obtained from patient with uncomplicated gonorrhea assessed as incidence of susceptible isolates by agar dilution method
# Summary of the method: (§2)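 Agar dilution MICs on GC agar supplemented with PolyViteX, tested against penicillin, tetracycline and fluoroquinolones. Clinical isolates were shipped frozen on dry ice to a central laboratory, recovered from cryobeads on GC agar plates and subcultured once before testing. Strain ATCC 49226 served as the control. Isolates were classed susceptible, intermediate or resistant using current CLSI interpretive criteria.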
# Neisseria gonorrhoeae [3] = test: Antimicrobial activity against Neisseria gonorrhoeae obtained from patient with uncomplicated gonorrhea assessed as percentage intermediate isolates by agar dilution method; summary of the method: as §2
# Neisseria gonorrhoeae [4] = test: Antimicrobial activity against Neisseria gonorrhoeae obtained from patient with uncomplicated gonorrhea expressing penA mutant gene assessed as percentage intermediate isolates by agar dilution method; summary of the method: as §1
# Neisseria gonorrhoeae [5] = test: Antimicrobial activity against Neisseria gonorrhoeae obtained from patient with uncomplicated gonorrhea expressing penA mutant gene assessed as incidence of resistant isolates by agar dilution method; summary of the method: as §1
# Neisseria gonorrhoeae [6] = test: Antimicrobial activity against Neisseria gonorrhoeae obtained from patient with uncomplicated gonorrhea expressing mtrR mutant gene assessed as incidence of resistant isolates by agar dilution method; summary of the method: as §1
# Neisseria gonorrhoeae [7] = test: Antimicrobial activity against Neisseria gonorrhoeae obtained from patient with uncomplicated gonorrhea expressing penB mutant gene assessed as incidence of resistant isolates by agar dilution method; summary of the method: as §1
# Neisseria gonorrhoeae [8] = test: Antimicrobial activity against Neisseria gonorrhoeae obtained from patient with uncomplicated gonorrhea expressing penA and penB mutant gene assessed as incidence of resistant isolates by agar dilution method; summary of the method: as §1
# Neisseria gonorrhoeae [9] = test: Antimicrobial activity against Neisseria gonorrhoeae obtained from patient with uncomplicated gonorrhea expressing penA and mtrR mutant gene assessed as incidence of resistant isolates by agar dilution method; summary of the method: as §1
# Neisseria gonorrhoeae [10] = test: Antimicrobial activity against Neisseria gonorrhoeae obtained from patient with uncomplicated gonorrhea expressing penA, penB and mtrR mutant gene assessed as incidence of resistant isolates by agar dilution method; summary of the method: as §1
# Neisseria gonorrhoeae [11] = test: Antimicrobial activity against Neisseria gonorrhoeae obtained from patient with uncomplicated gonorrhea expressing penA and ponA mutant gene assessed as incidence of resistant isolates by agar dilution method; summary of the method: as §1
# Neisseria gonorrhoeae [12] = test: Antimicrobial activity against Neisseria gonorrhoeae obtained from patient with uncomplicated gonorrhea expressing penA, ponA and mtrR mutant gene assessed as incidence of resistant isolates by agar dilution method; summary of the method: as §1
# Neisseria gonorrhoeae [13] = test: Antimicrobial activity against Neisseria gonorrhoeae obtained from patient with uncomplicated gonorrhea expressing penA, penB and ponA mutant gene assessed as incidence of resistant isolates by agar dilution method; summary of the method: as §1
# Neisseria gonorrhoeae [14] = test: Antimicrobial activity against Neisseria gonorrhoeae obtained from patient with uncomplicated gonorrhea expressing penA, penB, ponA and mtrR mutant gene assessed as incidence of resistant isolates by agar dilution method; summary of the method: as §1
# Neisseria gonorrhoeae [15] = test: Antimicrobial activity against Neisseria gonorrhoeae obtained from patient with uncomplicated gonorrhea expressing beta-lactamase TEM-1 mutant gene assessed as incidence of resistant isolates by agar dilution method; summary of the method: as §1
# Neisseria gonorrhoeae [16] = test: Antimicrobial activity against Neisseria gonorrhoeae obtained from patient with uncomplicated gonorrhea expressing penA mutant gene assessed as incidence of susceptible isolates by agar dilution method; summary of the method: as §1
# Neisseria gonorrhoeae [17] = test: Antimicrobial activity against Neisseria gonorrhoeae obtained from patient with uncomplicated gonorrhea expressing mtrR mutant gene assessed as incidence of susceptible isolates by agar dilution method; summary of the method: as §1
# Neisseria gonorrhoeae [18] = test: Antimicrobial activity against Neisseria gonorrhoeae obtained from patient with uncomplicated gonorrhea expressing penB mutant gene assessed as incidence of susceptible isolates by agar dilution method
# Summary of the method: (§3)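 Clinical N. gonorrhoeae isolates were shipped frozen on dry ice and recovered from cryobeads on GC agar. They were subcultured once and then tested by agar dilution on GC agar with PolyViteX supplement, with ATCC 49226 as the control strain. Susceptible, intermediate or resistant status was set by CLSI criteria. Genotype came from PCR for blaTEM-1/tet(M) and from primer-extension minisequencing with MALDI-TOF detection of SNPs.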
# Neisseria gonorrhoeae [19] = test: Antimicrobial activity against Neisseria gonorrhoeae obtained from patient with uncomplicated gonorrhea expressing penA and penB mutant gene assessed as incidence of susceptible isolates by agar dilution method; summary of the method: as §1
# Neisseria gonorrhoeae [20] = test: Antimicrobial activity against Neisseria gonorrhoeae obtained from patient with uncomplicated gonorrhea expressing penA and mtrR mutant gene assessed as incidence of susceptible isolates by agar dilution method; summary of the method: as §1
# Neisseria gonorrhoeae [21] = test: Antimicrobial activity against Neisseria gonorrhoeae obtained from patient with uncomplicated gonorrhea expressing penA, penB and mtrR mutant gene assessed as incidence of susceptible isolates by agar dilution method; summary of the method: as §1
# Neisseria gonorrhoeae [22] = test: Antimicrobial activity against Neisseria gonorrhoeae obtained from patient with uncomplicated gonorrhea expressing penA and ponA mutant gene assessed as incidence of susceptible isolates by agar dilution method; summary of the method: as §1
# Neisseria gonorrhoeae [23] = test: Antimicrobial activity against Neisseria gonorrhoeae obtained from patient with uncomplicated gonorrhea expressing penA, ponA and mtrR mutant gene assessed as incidence of susceptible isolates by agar dilution method; summary of the method: as §1
# Neisseria gonorrhoeae [24] = test: Antimicrobial activity against Neisseria gonorrhoeae obtained from patient with uncomplicated gonorrhea expressing penA, penB and ponA mutant gene assessed as incidence of susceptible isolates by agar dilution method; summary of the method: as §1
# Neisseria gonorrhoeae [25] = test: Antimicrobial activity against Neisseria gonorrhoeae obtained from patient with uncomplicated gonorrhea expressing penA, penB, ponA and mtrR mutant gene assessed as incidence of susceptible isolates by agar dilution method; summary of the method: as §1
# Neisseria gonorrhoeae [26] = test: Antimicrobial activity against Neisseria gonorrhoeae obtained from patient with uncomplicated gonorrhea expressing beta-lactamase TEM-1 mutant gene assessed as incidence of susceptible isolates by agar dilution method; summary of the method: as §1
# Neisseria gonorrhoeae [27] = test: Antimicrobial activity against Neisseria gonorrhoeae obtained from patient with uncomplicated gonorrhea expressing mtrR mutant gene assessed as percentage intermediate isolates by agar dilution method; summary of the method: as §1
# Neisseria gonorrhoeae [28] = test: Antimicrobial activity against Neisseria gonorrhoeae obtained from patient with uncomplicated gonorrhea expressing penB mutant gene assessed as percentage intermediate isolates by agar dilution method; summary of the method: as §3
# Neisseria gonorrhoeae [29] = test: Antimicrobial activity against Neisseria gonorrhoeae obtained from patient with uncomplicated gonorrhea expressing penA and penB mutant gene assessed as percentage intermediate isolates by agar dilution method; summary of the method: as §1
# Neisseria gonorrhoeae [30] = test: Antimicrobial activity against Neisseria gonorrhoeae obtained from patient with uncomplicated gonorrhea expressing penA and mtrR mutant gene assessed as percentage intermediate isolates by agar dilution method; summary of the method: as §1
# Neisseria gonorrhoeae [31] = test: Antimicrobial activity against Neisseria gonorrhoeae obtained from patient with uncomplicated gonorrhea expressing penA, penB and mtrR mutant gene assessed as percentage intermediate isolates by agar dilution method; summary of the method: as §1
# Neisseria gonorrhoeae [32] = test: Antimicrobial activity against Neisseria gonorrhoeae obtained from patient with uncomplicated gonorrhea expressing penA and ponA mutant gene assessed as percentage intermediate isolates by agar dilution method; summary of the method: as §1
# Neisseria gonorrhoeae [33] = test: Antimicrobial activity against Neisseria gonorrhoeae obtained from patient with uncomplicated gonorrhea expressing penA, ponA and mtrR mutant gene assessed as percentage intermediate isolates by agar dilution method; summary of the method: as §1
# Neisseria gonorrhoeae [34] = test: Antimicrobial activity against Neisseria gonorrhoeae obtained from patient with uncomplicated gonorrhea expressing penA, penB and ponA mutant gene assessed as percentage intermediate isolates by agar dilution method; summary of the method: as §1
# Neisseria gonorrhoeae [35] = test: Antimicrobial activity against Neisseria gonorrhoeae obtained from patient with uncomplicated gonorrhea expressing penA, penB, ponA and mtrR mutant gene assessed as percentage intermediate isolates by agar dilution method; summary of the method: as §1
# Neisseria gonorrhoeae [36] = test: Antimicrobial activity against Neisseria gonorrhoeae obtained from patient with uncomplicated gonorrhea expressing beta-lactamase TEM-1 mutant gene assessed as percentage intermediate isolates by agar dilution method; summary of the method: as §1
# Neisseria gonorrhoeae [37] = test: Antimicrobial activity against Neisseria gonorrhoeae obtained from patient with uncomplicated gonorrhea expressing rpsJ and penB mutant gene assessed as percentage intermediate isolates by agar dilution method; summary of the method: as §3
# Neisseria gonorrhoeae [38] = test: Antimicrobial activity against Neisseria gonorrhoeae obtained from patient with uncomplicated gonorrhea expressing rpsJ, penB and mtrR mutant gene assessed as percentage intermediate isolates by agar dilution method; summary of the method: as §3
# Neisseria gonorrhoeae [39] = test: Antimicrobial activity against Neisseria gonorrhoeae obtained from patient with uncomplicated gonorrhea expressing tetM mutant gene in combination with variants of other gene loci assessed as percentage intermediate isolates by agar dilution method; summary of the method: as §3
# Neisseria gonorrhoeae [40] = test: Antimicrobial activity against Neisseria gonorrhoeae obtained from patient with uncomplicated gonorrhea expressing rpsJ mutant gene assessed as incidence of resistant isolates by agar dilution method; summary of the method: as §3
# Neisseria gonorrhoeae [41] = test: Antimicrobial activity against Neisseria gonorrhoeae obtained from patient with uncomplicated gonorrhea expressing rpsJ and mtrR mutant gene assessed as incidence of resistant isolates by agar dilution method; summary of the method: as §3
# Neisseria gonorrhoeae [42] = test: Antimicrobial activity against Neisseria gonorrhoeae obtained from patient with uncomplicated gonorrhea expressing rpsJ and penB mutant gene assessed as incidence of resistant isolates by agar dilution method; summary of the method: as §3
# Neisseria gonorrhoeae [43] = test: Antimicrobial activity against Neisseria gonorrhoeae obtained from patient with uncomplicated gonorrhea expressing rpsJ, penB and mtrR mutant gene assessed as incidence of resistant isolates by agar dilution method; summary of the method: as §3
# Neisseria gonorrhoeae [44] = test: Antimicrobial activity against Neisseria gonorrhoeae obtained from patient with uncomplicated gonorrhea expressing tetM mutant gene in combination with variants of other gene loci assessed as incidence of resistant isolates by agar dilution method; summary of the method: as §3
# Neisseria gonorrhoeae [45] = test: Antimicrobial activity against Neisseria gonorrhoeae obtained from patient with uncomplicated gonorrhea expressing rpsJ mutant gene assessed as incidence of susceptible isolates by agar dilution method; summary of the method: as §3
# Neisseria gonorrhoeae [46] = test: Antimicrobial activity against Neisseria gonorrhoeae obtained from patient with uncomplicated gonorrhea expressing rpsJ and mtrR mutant gene assessed as incidence of susceptible isolates by agar dilution method; summary of the method: as §3
# Neisseria gonorrhoeae [47] = test: Antimicrobial activity against Neisseria gonorrhoeae obtained from patient with uncomplicated gonorrhea expressing rpsJ and penB mutant gene assessed as incidence of susceptible isolates by agar dilution method; summary of the method: as §3
# Neisseria gonorrhoeae [48] = test: Antimicrobial activity against Neisseria gonorrhoeae obtained from patient with uncomplicated gonorrhea expressing rpsJ, penB and mtrR mutant gene assessed as incidence of susceptible isolates by agar dilution method; summary of the method: as §3
# Neisseria gonorrhoeae [49] = test: Antimicrobial activity against Neisseria gonorrhoeae obtained from patient with uncomplicated gonorrhea expressing tetM mutant gene in combination with variants of other gene loci assessed as incidence of susceptible isolates by agar dilution method; summary of the method: as §3
# Neisseria gonorrhoeae [50] = test: Antimicrobial activity against Neisseria gonorrhoeae obtained from patient with uncomplicated gonorrhea expressing rpsJ mutant gene assessed as percentage intermediate isolates by agar dilution method; summary of the method: as §3
# Neisseria gonorrhoeae [51] = test: Antimicrobial activity against Neisseria gonorrhoeae obtained from patient with uncomplicated gonorrhea expressing rpsJ and mtrR mutant gene assessed as percentage intermediate isolates by agar dilution method; summary of the method: as §3
compound,measurement,setting,value
O=C(O)c1cn(C2CC2)c2cc(N3CCNCC3)c(F)cc2c1=O [CIPROFLOXACIN],Activity,Neisseria gonorrhoeae [1],0%
same,Activity,Neisseria gonorrhoeae [2],99.3%
same,Activity,Neisseria gonorrhoeae [3],0.7%
same,Activity,Neisseria gonorrhoeae [4],0%
CC1(C)S[C@@H]2[C@H](NC(=O)Cc3ccccc3)C(=O)N2[C@H]1C(=O)O [PENICILLIN G],Activity,Neisseria gonorrhoeae [1],0%
same,Activity,Neisseria gonorrhoeae [5],3.9%
same,Activity,Neisseria gonorrhoeae [6],0%
same,Activity,Neisseria gonorrhoeae [7],0%
same,Activity,Neisseria gonorrhoeae [8],0%
same,Activity,Neisseria gonorrhoeae [9],6.7%
same,Activity,Neisseria gonorrhoeae [10],0%
same,Activity,Neisseria gonorrhoeae [11],5.1%
same,Activity,Neisseria gonorrhoeae [12],8%
same,Activity,Neisseria gonorrhoeae [13],9.2%
same,Activity,Neisseria gonorrhoeae [14],17.3%
same,Activity,Neisseria gonorrhoeae [15],83.3%
same,Activity,Neisseria gonorrhoeae [2],90.7%
same,Activity,Neisseria gonorrhoeae [16],49%
same,Activity,Neisseria gonorrhoeae [17],100%
same,Activity,Neisseria gonorrhoeae [18],100%
same,Activity,Neisseria gonorrhoeae [19],28.6%
same,Activity,Neisseria gonorrhoeae [20],33.3%
same,Activity,Neisseria gonorrhoeae [21],50%
same,Activity,Neisseria gonorrhoeae [22],15.4%
same,Activity,Neisseria gonorrhoeae [23],9.7%
same,Activity,Neisseria gonorrhoeae [24],7.9%
same,Activity,Neisseria gonorrhoeae [25],11.3%
same,Activity,Neisseria gonorrhoeae [26],0%
same,Activity,Neisseria gonorrhoeae [3],9.3%
same,Activity,Neisseria gonorrhoeae [4],47.1%
same,Activity,Neisseria gonorrhoeae [27],0%
same,Activity,Neisseria gonorrhoeae [28],0%
same,Activity,Neisseria gonorrhoeae [29],71.4%
same,Activity,Neisseria gonorrhoeae [30],60%
same,Activity,Neisseria gonorrhoeae [31],50%
same,Activity,Neisseria gonorrhoeae [32],79.5%
same,Activity,Neisseria gonorrhoeae [33],82.3%
same,Activity,Neisseria gonorrhoeae [34],82.8%
same,Activity,Neisseria gonorrhoeae [35],71.4%
same,Activity,Neisseria gonorrhoeae [36],16.7%
CN(C)[C@@H]1C(O)=C(C(N)=O)C(=O)[C@@]2(O)C(O)=C3C(=O)c4c(O)cccc4[C@@](C)(O)[C@H]3C[C@@H]12 [TETRACYCLINE],Activity,Neisseria gonorrhoeae [37],25.3%
same,Activity,Neisseria gonorrhoeae [38],23%
same,Activity,Neisseria gonorrhoeae [39],0%
same,Activity,Neisseria gonorrhoeae [1],0%
same,Activity,Neisseria gonorrhoeae [6],0%
same,Activity,Neisseria gonorrhoeae [40],18.7%
same,Activity,Neisseria gonorrhoeae [41],46.2%
same,Activity,Neisseria gonorrhoeae [42],54%
same,Activity,Neisseria gonorrhoeae [43],56.1%
same,Activity,Neisseria gonorrhoeae [44],100%
same,Activity,Neisseria gonorrhoeae [2],83.5%
same,Activity,Neisseria gonorrhoeae [17],100%
same,Activity,Neisseria gonorrhoeae [45],30.5%
same,Activity,Neisseria gonorrhoeae [46],26.9%
same,Activity,Neisseria gonorrhoeae [47],20.7%
same,Activity,Neisseria gonorrhoeae [48],20.9%
same,Activity,Neisseria gonorrhoeae [49],0%
same,Activity,Neisseria gonorrhoeae [3],16.5%
same,Activity,Neisseria gonorrhoeae [4],0%
same,Activity,Neisseria gonorrhoeae [27],0%
same,Activity,Neisseria gonorrhoeae [50],50.8%
same,Activity,Neisseria gonorrhoeae [51],26.9%
